# A number with no mark means an inactive call. Results filed as inconclusive are left out. The source made the active and inactive calls.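 Rule for the calls, unless noted: active = RAM network inhibition above 8.4% in each of two replicates, 3 SD over the compound average; inconclusive = above 8.4% inhibition in only one replicate; inactive = 8.4% inhibition or less in each replicate.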
# Tests used:
# [1] = OD615 S. cerevisiae growth inhibition, permissive medium, pilot counter-assay, permissive growth control for S. cerevisiae lifespan shortening project (AID 705;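 active = growth inhibition above 25% in both replicates, a cutoff set 3 SD above the mean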); settings: OD615, 24 h, at 10 µM, stronger effect = higher value
# Summary of the method: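 System: Engineered DeaD yeast | Buffer or medium: SC raffinose/galactose permissive medium | Incubation: Cells pre-grown 4 h, then 24 h compound exposure, 30 °C humidified | Measured by: Absorbance (optical density) at 615 nm | Read-out: Reduction in yeast growth (OD615)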
# [2] = Restrictive medium S. cerevisiae growth inhibition, OD615, pilot screen of yeast lifespan reduction project, restrictive growth control (AID 706;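 active = growth inhibition above a set limit, 3 SD over mean compound inhibition, in both replicates, cut at about 43% in these data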;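 note: modified DeaD lifespan yeast strain shifted to restrictive glucose medium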); settings: OD615, 48 h, at 10 µM, stronger effect = higher value
# Summary of the method: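 Material: modified S. cerevisiae; Medium: glucose-based CSMM-D restrictive medium; Compound dosing: one concentration, 10 µM final, 0.25% DMSO; Incubation: 48 h compound exposure at 30 °C; Measured by: OD615.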
# [3] = viability gain of MRP-1-high H69AR cells under doxorubicin, pilot screen, MRP-1 activator project, CellTiter-Glo, duplicate (AID 807;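 active = viability increase at or above a cutoff of the median across tested compounds plus 3 SD, cut at about 8.5% in these data, passing the limit was not always enough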;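 note: compound pretreatment 18-22 h then 72 h combined with doxorubicin; 0% = doxorubicin alone and 100% = vehicle without doxorubicin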); settings: H69AR viability with doxorubicin, CellTiter-Glo luminescence; at 10 µM; stronger effect = higher value
# [4] = growth suppression of beta-catenin knockout HCT116, pilot screen, human colon tumor cells (AID 823;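 active = cell viability at or below a set limit in both duplicate runs, the limit being the all-compound median minus 4 SD, cut at about 23% in these data, passing the limit was not always enough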;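 note: 0% = wells killed by 20 µM Hyamine and 100% = untreated DMSO cell wells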); settings: CellTiter-Glo, 60 h, at 10 µM, stronger effect = lower value
# [5] = growth suppression of PTEN-deleted HCT116, pilot screen, cell-based, HCT116 clonal line, CellTiter-Glo (AID 824;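 active = viability at or below 27.92% in each of two runs, the all-compound median minus 4 SD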;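 note: 0% = 20 µM Hyamine control and 100% = vehicle cell control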); settings: 60 h, at 10 µM, stronger effect = lower value
# [6] = inhibitors of the yeast RAM network, pilot screen, dse1pr::URA3 reporter, 5-FOA selection (AID 869;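 active = inhibition over a set limit, the all-compound mean plus 3 SD, in both replicate runs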;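 note: 0% = DMSO wells with no growth and 100% = 10 µM 1-NA-PP1 with full growth; RAM network block rescues cells from 5-FOA so hits raise OD615 growth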); settings: S. cerevisiae dse1pr::URA3 5-FOA growth, OD615, 2 d; at 10 µM; stronger effect = higher value; strain carries analog-sensitive mutant Cbk1 kinase
# [7] = RAM signaling pathway blockade in yeast – S. cerevisiae, Pdr1DBD-CYC8 efflux-inhibited sensitized strain, primary screen (AID 1298);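 note: 0% = DMSO untreated cells without growth and 100% = 10 µM 1-NA-PP1 full growth; higher means more yeast growth rescued from 5-FOA killing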; settings: S. cerevisiae cbk1-as DSE1-URA3 strain, 5-FOA growth OD615, 2 d; at 50 µM; stronger effect = higher value
Structure (SMILES),growth inhibition [1],growth inhibition [2],viability increase [3],viability [4],viability [5],inhibition [6],RAM network inhibition [7]
COc1ccc(NC(=O)C2CCCN(S(=O)(=O)c3cccc4cccnc34)C2)c(OC)c1 (stereo unspecified),-9.1%,-2.73%,-2.29%,70.4%,70.7%,1.19%,9.52%
COc1ccc(CN=CC2=C(O)CNC2=O)cc1OC,-12%,-8.51%,-0.57%,99.8%,103%,1.47%,5.81%
O=C(CC1Oc2ccccc2NC1=O)NCCCN1CCN(Cc2ccccc2)CC1 (stereo unspecified),2.54%,-3.21%,-3.71%,94.3%,93.3%,1.56%,5.35%
Fc1ccccc1COc1cccc(/C=N/n2cnnc2)c1,2.62%,11.6%,0.12%,96.2%,84.9%,0.35%,0.15%
Cc1cc(C)c2c(N)c(C(=O)Nc3nccs3)sc2n1,0.355%,16.4%,-5.52%,87.8%,90.5%,2%,-0.11%
O=C1C2CCCN2C(c2ccccc2)N1c1ccc(F)cc1 (stereo unspecified),-1.42%,3.23%,-2.06%,96.9%,89.3%,2.05%,2.34%
COc1ccc(N2CCN(c3cc(C)c4ccc(O)cc4n3)CC2)cc1,3.12%,10.5%,-2.1%,75.7%,79.8%,0.39%,6.62%
CCOCCn1c(N(C)Cc2ccccc2)nc2c1c(=O)[nH]c(=O)n2C,-10.9%,-6.11%,0.04%,101%,95.6%,0.985%,5.77%
O=C(CSc1nc2c(cnn2-c2ccc(F)cc2)c(=O)[nH]1)N1CCCc2ccccc21,-2.67%,-5.17%,-3.32%,87.2%,83%,1.2%,4.44%
COc1ccc(NC(=O)C2CCN(S(=O)(=O)c3ccc(C)cc3)CC2)cc1OC,4.97%,1.39%,-3.08%,97.1%,101%,2.25%,4.75%
Cc1ccc2oc(=O)c3cc(C(=O)N4CCN(c5ncccn5)CC4)sc3c2c1,-7.63%,-1.9%,-3.11%,107%,98.1%,1.62%,2.64%
CN1C[N+]([O-])=C(c2ccccc2)C1(C)C,-1.95%,-8.32%,-2.64%,98.7%,91.2%,0.69%,1.81%
c1nc(N2CCNCC2)c2sc3nc(N4CCOCC4)c4c(c3c2n1)CCC4,-0.055%,6.55%,-6.75%,2.54% (active),1.69% (active),2.3%,7.31%
O=C(c1ccc(S(=O)(=O)N2CCOCC2)cc1)N1CCN(c2ccccc2)CC1,-12.5%,2.02%,0.13%,93.7%,101%,1.82%,1.64%
O=C(CN(Cc1ccccc1)S(=O)(=O)c1ccccc1)NC1CC1,-4.36%,11.6%,-1.25%,102%,96%,-0.45%,0.45%
CCOC(=O)c1[nH]c2c(c1C)C(=O)CC(c1ccc(N(C)C)cc1)C2 (stereo unspecified),-3.69%,-0.995%,-3.6%,77%,71.7%,2.3%,1.32%
CCOC(=O)N1CCN(C(=O)CSc2nnc(-c3ccc(C(C)(C)C)cc3)o2)CC1,-7.79%,8.32%,-1.07%,85.2%,83.7%,0.505%,1.1%
N#Cc1ccc(Oc2cccc(C(=O)O)c2)cc1C#N,-13.1%,-3.21%,-0.11%,94.8%,92.7%,1.34%,2.14%

# From PubChem BioAssay
